Source: the array DNA melting data of Ke et al. (doi:10.1101/2024.01.08.574731)

Key:
[1] = folding enthalpy; higher = less favourable; fluorescence melt of hairpins on a sequencing array, two-state fit; conditions: sodium 0.088 M
Procedure, shortened: (§1)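 Library hairpins on a sequenced MiSeq flow cell carried annealed Cy3 and quencher oligos, and their Cy3 fluorescence was imaged in 50 mM Na-HEPES pH 8.0 with 25 mM NaCl, in 2.5 °C steps up to 60 °C. Signals were normalised to Cy3 before quenching and to control constructs. Melting temperature and folding enthalpy were obtained from bootstrapped two-state fits, combined by inverse-variance weighting across four replicates, and the fitted temperatures were then raised by 9.35 °C to match UV melts.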

[2] = melting temperature; fluorescence melt of hairpins on a sequencing array, two-state fit, raised by 9.35 °C to match UV melts; conditions: sodium 0.088 M
Procedure, shortened: as §1

Row | Sequence | folding enthalpy [1] [kcal/mol] | Tm [2] [°C]
1 | GATCCTGTCCAGGATC ((((((....)))))) | -48.3 | 58.1
2 | GATCCTGTGAGGATC ((((((...)))))) | -32.3 | 53.3
3 | GATCCTGTTAAGGATC ((((((....)))))) | -48.7 | 65.7
4 | GATCCTTAAAAGGATC ((((((....)))))) | -41.7 | 49.7
5 | GATCCTTAATAGGATC ((((((....)))))) | -39.1 | 50.1
6 | GATCCTTACAGGATC ((((((...)))))) | -34.2 | 56
7 | GATCCTTATGAGGATC ((((((....)))))) | -37.1 | 53.3
8 | GATCCTTCAAGGATC ((((((...)))))) | -36.9 | 54.7
9 | GATCCTTCATAGGATC ((((((....)))))) | -39.5 | 52.4
10 | GATCCTTCGAAGGATC ((((((....)))))) | -49.6 | 54.1
11 | GATCCTTCGAGGATC ((((((...)))))) | -28.7 | 54.4
12 | GATCCTTCTGAGGATC ((((((....)))))) | -38.4 | 53.7
13 | GATCCTTGGAGGATC ((((((...)))))) | -42 | 50.4
14 | GATCCTTTAAAGGATC ((((((....)))))) | -40.9 | 53.4
15 | GATCCTTTGAAGGATC ((((((....)))))) | -36 | 52.4
16 | GATCCTTTTTAGGATC ((((((....)))))) | -34.7 | 53.9
17 | GATCGAAAGCTCGATC ((((((....)))))) | -29.6 | 48.7
18 | GATCGAAAGTCGATC ((((((...)))))) | -30.5 | 48.8
19 | GATCGAACAGTCGATC ((((((....)))))) | -31.4 | 47.7
20 | GATCGAACATCGATC ((((((...)))))) | -37.3 | 49
21 | GATCGAACCTCGATC ((((((...)))))) | -34.4 | 50.7
22 | GATCGAAGAATCGATC ((((((....)))))) | -28.4 | 47.1
23 | GATCGAAGAGTCGATC ((((((....)))))) | -31.6 | 47.5
24 | GATCGAAGCGTCGATC ((((((....)))))) | -39.9 | 51.1

Row | Sequence | folding enthalpy [1] [kcal/mol] | Tm [2] [°C]
25 | GATCGAAGGTCGATC ((((((...)))))) | -25.6 | 50.9
26 | GATCGAAGTGTCGATC ((((((....)))))) | -42.2 | 51.2
27 | GATCGAATATCGATC ((((((...)))))) | -33.4 | 50.4
28 | GATCGAATCGTCGATC ((((((....)))))) | -32.1 | 51.4
29 | GATCGAATCTTCGATC ((((((....)))))) | -42.4 | 54.2
30 | GATCGAATTTCGATC ((((((...)))))) | -46.1 | 51.5
31 | GATCGACCAATCGATC ((((((....)))))) | -34.2 | 49
32 | GATCGACCACTCGATC ((((((....)))))) | -38.1 | 50.5
33 | GATCGACCAGTCGATC ((((((....)))))) | -43.9 | 57.4
34 | GATCGACCTATCGATC ((((((....)))))) | -38.9 | 51
35 | GATCGACGATCGATC ((((((...)))))) | -20.6 | 49.2
36 | GATCGACGGCTCGATC ((((((....)))))) | -42.7 | 50.5
37 | GATCGACGGGTCGATC ((((((....)))))) | -46 | 63.3
38 | GATCGACTACTCGATC ((((((....)))))) | -36.5 | 50.7
39 | GATCGAGAATTCGATC ((((((....)))))) | -39.7 | 57.4
40 | GATCGAGATTCGATC ((((((...)))))) | -41.4 | 50.4
41 | GATCGAGATTTCGATC ((((((....)))))) | -46.7 | 51.8
42 | GATCGAGCACTCGATC ((((((....)))))) | -42.9 | 57.6
43 | GATCGAGCATCGATC ((((((...)))))) | -41.3 | 58.7
44 | GATCGAGCCATCGATC ((((((....)))))) | -39.7 | 59.2
45 | GATCGAGCCTCGATC ((((((...)))))) | -34.9 | 52.8
46 | GATCGAGCCTTCGATC ((((((....)))))) | -39.5 | 56.4
47 | GATCGAGCGCTCGATC ((((((....)))))) | -44 | 62.2
48 | GATCGAGCTGTCGATC ((((((....)))))) | -38.6 | 51.3

Row | Sequence | folding enthalpy [1] [kcal/mol] | Tm [2] [°C]
49 | GATCGAGGAAACTCAATC (((.(((....))).))) | -10.2 | 25.9
50 | GATCGAGGAAACTCGACC (.(((((....))))).) | -14.8 | 41.4
51 | GATCGAGGAAACTTGGTC ((.(.((....)).).)) | -8.03 | 22.6
52 | GATCGAGGATTCGATC ((((((....)))))) | -36.8 | 57.9
53 | GATCGAGTAATCGATC ((((((....)))))) | -39 | 57.4
54 | GATCGAGTCTTCGATC ((((((....)))))) | -37.6 | 58.4
55 | GATCGATAATCGATC ((((((...)))))) | -37.7 | 49.5
56 | GATCGATAGGTCGATC ((((((....)))))) | -42.2 | 53
57 | GATCGATATATCGATC ((((((....)))))) | -41 | 56
58 | GATCGATCAATCGATC ((((((....)))))) | -40.9 | 53.8
59 | GATCGATCATTCGATC ((((((....)))))) | -39.5 | 53.7
60 | GATCGATCCTCGATC ((((((...)))))) | -40.4 | 52.1
61 | GATCGATCTTCGATC ((((((...)))))) | -33.6 | 52.5
62 | GATCGATGATTCGATC ((((((....)))))) | -36.4 | 53.2
63 | GATCGATGCGTCGATC ((((((....)))))) | -43.7 | 57
64 | GATCGATGGGTCGATC ((((((....)))))) | -39.7 | 57.5
65 | GATCGATGGTCGATC ((((((...)))))) | -29.4 | 50.6
66 | GATCGATGGTTCGATC ((((((....)))))) | -43 | 51.2
67 | GATCGATGTATCGATC ((((((....)))))) | -40.9 | 58.4
68 | GATCGATTATTCGATC ((((((....)))))) | -42.7 | 54.2
69 | GATCGATTCATCGATC ((((((....)))))) | -39.9 | 59.3
70 | GATCGATTGATCGATC ((((((....)))))) | -45.5 | 54.8
71 | GATCGCAAACGCGATC ((((((....)))))) | -42.1 | 64.8
72 | GATCGCAATGGCGATC ((((((....)))))) | -35.6 | 67.4

Row | Sequence | folding enthalpy [1] [kcal/mol] | Tm [2] [°C]
73 | GATCGCACGGCGATC ((((((...)))))) | -33 | 69.3
74 | GATCGCACTGGCGATC ((((((....)))))) | -34 | 68.2
75 | GATCGCAGACGCGATC ((((((....)))))) | -30.9 | 67.8
76 | GATCGCAGGAGCGATC ((((((....)))))) | -26.6 | 68.3
77 | GATCGCATATGCGATC ((((((....)))))) | -33.8 | 68.8
78 | GATCGCATCCGCGATC ((((((....)))))) | -33.4 | 68.7
79 | GATCGCCACTGCGATC ((((((....)))))) | -42.9 | 65.3
80 | GATCGCCCAGCGATC ((((((...)))))) | -32.1 | 67.4
81 | GATCGCCCGCGCGATC ((((((....)))))) | -30.6 | 66.3
82 | GATCGCCCTCGCGATC ((((((....)))))) | -27.9 | 67.5
83 | GATCGCCGAAAGGCATC (((.(((....)))))) | -9.53 | 37.6
84 | GATCGCCGACGCGATC ((((((....)))))) | -35.7 | 66.5
85 | GATCGCCTAAGCGATC ((((((....)))))) | -40.8 | 68
86 | GATCGCCTCCGCGATC ((((((....)))))) | -44.6 | 63.9
87 | GATCGCCTGAGCGATC ((((((....)))))) | -29.1 | 68.7
88 | GATCGCGAAAGCGCGATC ((((((....)))..))) | -30.8 | 64.1
89 | GATCGCGAAAGCGGATC ((((((....))).))) | -16.4 | 57
90 | GATCGCGAAAGCGTGATC ((((((....)))..))) | -14.3 | 42.8
91 | GATCGCGCCGGCGATC ((((((....)))))) | -25.3 | 68.2
92 | GATCGCGTGGGCGATC ((((((....)))))) | -30.8 | 68.2
93 | GATCGCTAAGCGATC ((((((...)))))) | -33.5 | 67.9
94 | GATCGCTACGGCGATC ((((((....)))))) | -40.5 | 67.8
95 | GATCGCTAGCGCGATC ((((((....)))))) | -34 | 66.5
96 | GATCGCTATCGCGATC ((((((....)))))) | -36.9 | 67.1
